Reference: PMC3382646 (Journal of Computer-Aided Molecular Design, 2011)

Target: T1, Bovine pancreatic trypsin (Bos taurus, UniProt P00760)
T1 sequence (P00760 24-246): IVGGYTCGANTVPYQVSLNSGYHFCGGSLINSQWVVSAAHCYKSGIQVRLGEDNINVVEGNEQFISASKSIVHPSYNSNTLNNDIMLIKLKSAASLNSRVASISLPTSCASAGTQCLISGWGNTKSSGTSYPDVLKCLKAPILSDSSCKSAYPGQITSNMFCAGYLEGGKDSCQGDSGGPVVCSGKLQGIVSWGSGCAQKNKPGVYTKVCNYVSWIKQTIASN
Assay: X-ray crystallography of fragments soaked into trypsin crystals
Details: two-step soak, 24-48 h each, crystals in P212121, pH 5.8
In short: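 Crystals soaked in DMSO-derived fragment/cryoprotectant mix, then transferred to fresh mix. At least two crystals per soak, liquid-nitrogen cooled; synchrotron, 181 × 1° frames, 1–3 s. Automated processing, ligand placed in active-site density, manual rebuilding.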

## NCc1cccc(N2CCCC2)c1 [CC 38513]
  Soaked fragment density: Yes
